In ChEMBL document CHEMBL1125146, “The development of a novel series of (quinolin-2-ylmethoxy)phenyl-containing compounds as high-affinity leukotriene receptor antagonists. 3. Structural variation of the acidic side chain to give antagonists of enhanced potency” (J Med Chem, 1990):
Calls of active or inactive are those of the source. The calls are words filed in the database; no cut-off is given here.

What was measured:
Cavia porcellus [1] = species on record: Cavia porcellus; experiment: Inhibition of leukotriene-induced contractions of peripheral guinea pig lung strip; format: functional, organism-based
Procedure, shortened: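 Peripheral guinea pig lung parenchymal strips were challenged with single spasmogen concentrations (LTC4, LTD4 or LTE4), washed, equilibrated, then rechallenged with or without compound. Compound was preincubated at least 5 min before spasmogen. Each tissue served as its own control and was standardized with 1 μM histamine.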

[2] = molecular target: Cavia porcellus CysLT1 receptor; experiment: In vitro binding affinity against cysteinyl leukotriene D4 receptor from guinea pig lung membrane
Cavia porcellus [3] = experiment: (§1) Tested in vivo for LTD4-induced […] after oral administration by Dermal wheal assay method; format: functional; set-up: concentration or dose not given beside the values
Procedure, shortened: (§2)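 Guinea pigs dosed orally, usually at a single dose, with full dose-response curves for selected compounds. Read-out was antagonism of wheal and flare from intradermal injection of 100 ng LTD4. Five or more animals per dose.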

Cavia porcellus [4] = experiment: (§3) Tested in vivo for antigen-induced systemic anaphylaxis after oral administration; format: functional
Cavia porcellus [5] = experiment: as §1; format: functional; procedure, shortened: as §2
Cavia porcellus [6] = experiment: as §3; format: functional; set-up: concentration or dose not given beside the values
Cavia porcellus [7] = experiment: Tested in vivo for antigen-induced systemic anaphylaxis after oral administration; inactive; format: functional, organism-based
Cavia porcellus [8] = experiment: Tested in vivo for LTD4-induced […] after oral administration by Dermal wheal assay method; inactive; format: functional, organism-based; procedure, shortened: as §2

IC50 (Cavia porcellus [1]) [nM] | Ki [2] [nM] | Compound | Inhibition (Cavia porcellus [3]) [%] | ED50 (Cavia porcellus [4]) [mg/kg] | ED50 (Cavia porcellus [5]) [mg/kg] | Inhibition (Cavia porcellus [6]) [%] | ED50 (Cavia porcellus [7]) | ED50 (Cavia porcellus [8])
90 | 100 | O=C(O)CC1CCCC1Cc1ccc(OCc2ccc3ccccc3n2)cc1 (stereo unspecified) |  |  |  |  |  | 
250 | 31 | CC(CCCc1nnn[nH]1)c1cccc(OCc2ccc3ccccc3n2)c1 (stereo unspecified) | 62 |  |  |  |  | 
250 | 69 | c1ccc2nc(COc3ccc(OCCCc4nnn[nH]4)cc3)ccc2c1 |  |  |  |  |  | 
500 | 90 | CC(CCCC(=O)O)c1cccc(OCc2ccc3ccccc3n2)c1 (stereo unspecified) |  |  |  |  |  | 
27 | 12 | CC(CCc1nnn[nH]1)Cc1ccc(OCc2ccc3ccccc3n2)cc1 (stereo unspecified) |  | 1.2 | 2.5 |  |  | 
500 | 24 | CC(Cc1cccc(OCc2ccc3ccccc3n2)c1)CC(C)C(=O)O (stereo unspecified) |  |  |  |  |  | 
65 | 31 | O=C(O)CCC(Cc1ccc(OCc2ccc3ccccc3n2)cc1)c1ccccc1 (stereo unspecified) | 33 |  |  | 50 |  | 
800 | 1200 | O=C(O)CCCOc1ccc(OCc2ccc3ccccc3n2)cc1 |  |  |  |  |  | 
70 | 50 | CCCC(CCC(=O)O)Cc1cccc(OCc2ccc3ccccc3n2)c1 (stereo unspecified) |  |  |  |  |  | 
800 |  | CCCc1c(OCC(O)COc2ccc3c(=O)cc(C(=O)O)oc3c2CCC)ccc(C(C)=O)c1O (stereo unspecified) [FPL-55712] |  |  |  |  | inactive | inactive
60 | 51 | O=C(O)CC1(CCc2ccc(OCc3ccc4ccccc4n3)cc2)CCCC1 | 73 |  |  | 17 |  | 
45 |  | c1ccc2nc(COc3ccc(CCCCc4nnn[nH]4)cc3)ccc2c1 | 38 |  |  | 100 |  | 
16 | 11 | CCCC(CCc1nnn[nH]1)Cc1cccc(OCc2ccc3ccccc3n2)c1 (stereo unspecified) | 38 |  |  |  |  | 
79 | 42 | c1cc(OCCCc2nnn[nH]2)cc(OCc2ccc3ccccc3n2)c1 |  |  |  |  |  | 
100 | 43 | CC(CCC(=O)O)Cc1ccc(OCc2ccc3ccccc3n2)cc1 (stereo unspecified) |  |  |  |  |  | 
30 | 21 | CCCC(CCC(=O)O)Cc1ccc(OCc2ccc3ccccc3n2)cc1 (stereo unspecified) |  | 9.7 | 6.5 |  |  | 
0.4 | 0.2 | COc1cc(C(=O)NS(=O)(=O)c2ccccc2)ccc1Cn1ncc2ccc(NC(=O)OC3CCCC3)cc21 [ICI-198615] |  |  | > 30 | 0 |  | 

IC50 (Cavia porcellus [1]) [nM] | Ki [2] [nM] | Compound | Inhibition (Cavia porcellus [3]) [%] | ED50 (Cavia porcellus [4]) [mg/kg] | ED50 (Cavia porcellus [5]) [mg/kg] | Inhibition (Cavia porcellus [6]) [%] | ED50 (Cavia porcellus [7]) | ED50 (Cavia porcellus [8])
150 | 34 | CC(CCc1nnn[nH]1)Cc1cccc(OCc2ccc3ccccc3n2)c1 (stereo unspecified) | 40 |  |  |  |  | 
170 | 43 | CC(CCCc1nnn[nH]1)c1ccc(OCc2ccc3ccccc3n2)cc1 (stereo unspecified) |  |  |  |  |  | 
14 | 8 | c1ccc(C(CCc2nnn[nH]2)Cc2ccc(OCc3ccc4ccccc4n3)cc2)cc1 (stereo unspecified) |  |  |  |  |  | 
24 | 14 | c1ccc(C(CCc2nnn[nH]2)Cc2cccc(OCc3ccc4ccccc4n3)c2)cc1 (stereo unspecified) | 61 |  |  |  |  | 
45 | 17 | CC(CCc1cccc(OCc2ccc3ccccc3n2)c1)Cc1nnn[nH]1 (stereo unspecified) |  |  | 2.8 | 27 |  | 
500 | 140 | CC(CCC(=O)O)Cc1cccc(OCc2ccc3ccccc3n2)c1 (stereo unspecified) |  |  |  |  |  | 
32 |  | CCCC(CCc1nnn[nH]1)Cc1ccc(OCc2ccc3ccccc3n2)cc1 (stereo unspecified) |  | 7 | 7.2 |  |  | 
37 | 25 | c1ccc2nc(COc3ccc(CCC4(Cc5nnn[nH]5)CCCC4)cc3)ccc2c1 |  | 2.8 | 4.2 |  |  | 
1500 |  | CCCc1c(OCCCCc2nnn[nH]2)ccc(C(C)=O)c1O [TOMELUKAST] |  | > 30 | > 30 |  |  | 
20 | 25 | CC(CCc1ccc(OCc2ccc3ccccc3n2)cc1)Cc1nnn[nH]1 (stereo unspecified) |  |  |  |  |  | 
56 | 52 | O=C(O)CCC(Cc1cccc(OCc2ccc3ccccc3n2)c1)c1ccccc1 (stereo unspecified) | 78 |  |  | 100 |  | 
370 | 100 | O=C(O)CCCCc1cccc(OCc2ccc3ccccc3n2)c1 |  |  |  |  |  | 
105 | 20 | c1cc(CCCCc2nnn[nH]2)cc(OCc2ccc3ccccc3n2)c1 | 16 |  |  | 83 |  | 
800 | 70 | CC(CCc1cccc(OCc2ccc3ccccc3n2)c1)CC(=O)O (stereo unspecified) |  |  |  |  |  | 
75 | 85 | CC(CCCc1cccc(OCc2ccc3ccccc3n2)c1)C(=O)O (stereo unspecified) |  |  |  |  |  | 
450 | 110 | O=C(O)CCCCc1ccc(OCc2ccc3ccccc3n2)cc1 |  |  |  |  |  | 
20 | 15 | c1ccc2nc(COc3ccc(CC4CCCC4Cc4nnn[nH]4)cc3)ccc2c1 (stereo unspecified) |  | 12 | 10 |  |  | 
